According to ChEMBL document CHEMBL4138189, “Role of the Benzodioxole Group in the Interactions between the Natural Alkaloids Chelerythrine and Coptisine and the Human Telomeric G-Quadruplex DNA. A Multiapproach Investigation” (J Nat Prod, 2017):
Activity calls are given as the source filed them. No cut-off for these calls is given here.

Tests used:
Quadruplex DNA [1] = experiment: Binding affinity to telomeric 22 H1 G-quadruplex DNA (unknown origin) assessed as decrease in positive cotton effect at 260 nm at 40 to 80 uM by electronic circular dichorism spectra analysis; format: nucleic-acid assay
How it was run: (§1)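 DNA annealed at 4 μM (strand concentration) in 10 mM Tris, 50 mM KCl, pH 7.5, with or without 40% MPD. ECD spectra were read at 230–350 nm in a 10 mm cell under Peltier temperature control, without ligand and with increasing ligand (0–80 μM). Cotton effects were converted to mean residue ellipticity.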

Quadruplex DNA [2] = experiment: Binding affinity to telomeric 12 G-quadruplex DNA (unknown origin) assessed as increase in cotton effect amplitude up to 10 fold excess DNA concentration in presence of MPD by electronic circular dichorism spectra analysis; format: nucleic-acid assay
Quadruplex DNA [3] = experiment: Binding affinity to wild-type telomeric 22 H2 G-quadruplex DNA (unknown origin) assessed as decrease in positive cotton effect at 260 nm at 40 to 80 uM in presence of KCl by electronic circular dichorism spectra analysis; format: nucleic-acid assay; how it was run: as §1
Quadruplex DNA [4] = experiment: Binding affinity to telomeric 22 H1 G-quadruplex DNA (unknown origin) assessed as increase in positive cotton effect at 295 nm at 40 to 80 uM by electronic circular dichorism spectra analysis; format: nucleic-acid assay; how it was run: as §1
Quadruplex DNA [5] = experiment: Displacement of thiazole orange from telomeric 22 H1 G-quadruplex DNA (unknown origin) in presence of KCl by fluorescent intercalator displacement assay; format: nucleic-acid assay
How it was run: (§2)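 Target DNA (0.62 μM) was mixed with thiazole orange (1.24 μM) in 10 mM Tris, 50 mM KCl, pH 7.5, at 25 °C and titrated with compound. Fluorescence was excited at 501 nm and read at 520–680 nm. Displacement = 100 − (F/F0 × 100); EC50 was taken from displacement versus concentration. Each titration was run at least in triplicate.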

Quadruplex DNA [6] = experiment: Binding affinity to wild-type telomeric 22 H2 G-quadruplex DNA (unknown origin) assessed as increase in positive cotton effect at 295 nm at 40 to 80 uM in presence of KCl by electronic circular dichorism spectra analysis; format: nucleic-acid assay; how it was run: as §1
Quadruplex DNA [7] = experiment: Displacement of thiazole orange from wild-type telomeric 22 H2 G-quadruplex DNA (unknown origin) in presence of KCl by fluorescent intercalator displacement assay; format: nucleic-acid assay; how it was run: as §2
Calf thymus DNA [8] = experiment: Binding affinity to calf thymus DNA in presence of KCl by UV-spectra analysis; format: nucleic-acid assay; conditions: Bos taurus
[9] = Selectivity ratio of EC50 for displacement of thiazole orange from wild-type telomeric 22 H2 G-quadruplex DNA (unknown origin) to EC50 for displacement of thiazole orange from telomeric 22 H1 G-quadruplex DNA (unknown origin); how it was run: as §2
Quadruplex DNA [10] = experiment: Stabilization of 5'Dabcyl/3'FAM labeled human telomeric sequence G-quadruplex DNA assessed as change in melting temperature up to 30 uM in presence of KCl by fluorescence assay; format: nucleic-acid assay
How it was run: (§3)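 Labelled telomeric DNA, 0.25 μM strand, in 10 mM LiOH, pH 7.5 (H3PO4), 50 mM KCl, with increasing ligand. Samples were heated and cooled over 25–95 °C at 0.1 °C/s, held 5 min at 30 °C, then heated to 95 °C at 1 °C/min. Fluorescence excited at 488 nm, read at 520 nm. Tm from first derivative of melting profile; at least triplicate, errors ±0.3 °C.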

Quadruplex DNA [11] = experiment: Stabilization of 5'Dabcyl/3'FAM labeled human telomeric sequence G-quadruplex DNA assessed as change in melting temperature at 5 uM in presence of KCl by fluorescence assay; format: nucleic-acid assay; how it was run: as §3
Calf thymus DNA [12] = experiment: Stabilization of calf thymus DNA assessed as change in melting temperature at 5 uM by fluorescence assay; format: nucleic-acid assay; conditions: Bos taurus
Calf thymus DNA [13] = experiment: Binding affinity to calf thymus DNA up to 80 uM in presence of KCl by electronic circular dichorism spectra analysis; format: nucleic-acid assay; conditions: Bos taurus; how it was run: as §1

Q: Which Activity (Quadruplex DNA [1]) does the source give for `c1c2c(cc3c1OCO3)-c1cc3ccc4c(c3c[n+]1CC2)OCO4` [COPTISINE] here?
A: Its Activity is “Active”.

Q: What about the Activity (Quadruplex DNA [2]) of the same compound?
A: The Activity was “Active”.

Q: What about the Activity (Quadruplex DNA [3]) of the same compound?
A: The Activity was “Active”.

Q: What about the Activity (Quadruplex DNA [4]) of the same compound?
A: The Activity was “Active”.

Q: What about the EC50 (Quadruplex DNA [5]) of the same compound?
A: Its EC50 is 12 µM.

Q: What about the Activity (Quadruplex DNA [6]) of the same compound?
A: Its Activity is “Active”.

Q: And the EC50 (Quadruplex DNA [7])?
A: Its EC50 is 5.93 µM.

Q: What about the Activity (Calf thymus DNA [8]) of the same compound?
A: Its Activity is “Active”.

Q: And the Ratio EC50 [9]?
A: Its Ratio EC50 is 2.

Q: And the Activity (Quadruplex DNA [10])?
A: Its Activity is “Active”.

Q: What about the Activity (Quadruplex DNA [11]) of the same compound?
A: Its Activity is “Active”.

Q: And the Activity (Calf thymus DNA [12])?
A: Its Activity is “inactive”.

Q: What about the Activity (Calf thymus DNA [13]) of the same compound?
A: The Activity was “Active”.

Q: With `COc1ccc2c(c[n+](C)c3c4cc5c(cc4ccc23)OCO5)c1OC` [CHELERYTHRINE] as the compound, how does the Activity (Quadruplex DNA [1]) read?
A: The Activity was “Active”.

Q: And the Activity (Quadruplex DNA [3])?
A: The Activity was “Active”.

Q: What about the Activity (Quadruplex DNA [4]) of the same compound?
A: Its Activity is “Active”.

Q: What about the EC50 (Quadruplex DNA [5]) of the same compound?
A: The EC50 was 2.59 µM.

Q: And the Activity (Quadruplex DNA [6])?
A: Its Activity is “Active”.

Q: What about the EC50 (Quadruplex DNA [7]) of the same compound?
A: Its EC50 is 3.75 µM.

Q: What about the Activity (Calf thymus DNA [8]) of the same compound?
A: The Activity was “Active”.

Q: And the Ratio EC50 [9]?
A: The Ratio EC50 was 0.7.

Q: And the Activity (Quadruplex DNA [10])?
A: Its Activity is “Active”.

Q: What about the Activity (Quadruplex DNA [11]) of the same compound?
A: The Activity was “Active”.

Q: What about the Activity (Calf thymus DNA [12]) of the same compound?
A: Its Activity is “inactive”.

Q: And the Activity (Calf thymus DNA [13])?
A: The Activity was “Active”.
